We go through five compounds from ChEMBL document CHEMBL3098129, “Preparation and evaluation of deconstruction analogues of 7-deoxykalafungin as AKT kinase inhibitors” (Bioorg Med Chem Lett, 2014).

A word on the IC50: it is the concentration needed to halve the response being measured.

Experiment [1] deals with cAMP-dependent protein kinase catalytic subunit alpha (Homo sapiens, UniProt P17612). As to the kind of experiment: Inhibition of PKAalpha (unknown origin) using serine/threonine 01 peptide as substrate after 1 hr by FRET based Z'-LYTE assay. Put shortly:
(§1)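 Run with a commercial Z'-LYTE kit, a FRET read-out of the kinase phosphorylating a peptide substrate. It detects functional inhibition of kinase activity regardless of mechanism.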

Experiment [2] concerns the target RAC-alpha serine/threonine-protein kinase (Homo sapiens, UniProt P31749). Nature of the experiment: Inhibition of recombinant AKT1 (unknown origin) using serine/threonine 06 peptide as substrate after 1 hr by FRET based Z'-LYTE assay. Put shortly: as §1

The structures appear in SMILES notation. Bounds are passed on as bounds.

Chain of RAC-alpha serine/threonine-protein kinase (P31749 whole entry): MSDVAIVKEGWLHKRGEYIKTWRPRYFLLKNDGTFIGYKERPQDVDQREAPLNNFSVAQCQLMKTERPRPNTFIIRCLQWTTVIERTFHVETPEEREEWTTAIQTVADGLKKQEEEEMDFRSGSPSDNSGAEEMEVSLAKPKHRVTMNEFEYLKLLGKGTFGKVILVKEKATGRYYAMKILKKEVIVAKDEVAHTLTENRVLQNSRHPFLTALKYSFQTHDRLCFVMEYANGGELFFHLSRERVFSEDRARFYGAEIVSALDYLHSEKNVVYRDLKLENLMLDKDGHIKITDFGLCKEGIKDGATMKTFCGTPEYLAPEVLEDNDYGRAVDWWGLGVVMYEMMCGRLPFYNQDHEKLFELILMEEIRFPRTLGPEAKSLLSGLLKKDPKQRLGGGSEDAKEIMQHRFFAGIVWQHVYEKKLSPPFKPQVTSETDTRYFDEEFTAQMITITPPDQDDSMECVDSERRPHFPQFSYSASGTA

Turning to `O=C1C[C@@H](O)[C@@H](C2=CC(=O)c3ccccc3C2=O)O1`, the IC50 in experiment [1] stood at 0.43 µM; in experiment [2] it was 2.94 µM.

`COC/C=C/C(=O)c1ccccc1`: the IC50 in experiment [1] is more than 100 µM; in experiment [2] it was 50 µM.

As for `COC(=O)CC/C=C/C(=O)c1ccccc1`, the IC50 was more than 100 µM in experiment [1] and 13.7 µM in experiment [2].

For the compound `C=CC(=O)c1ccccc1`, the IC50 was more than 100 µM in experiment [1] and 12.3 µM in experiment [2].

Consider `C[C@H]1O[C@@H]2CC(=O)O[C@@H]2C2=C1C(=O)c1ccccc1C2=O`, for which the IC50 is more than 100 µM in experiment [1] and 0.28 µM in experiment [2].
